The structures appear in SMILES notation.

The target of the first assay is T1, Serotonin 3 (5-HT3) receptor (Rattus norvegicus, UniProt P35563+Q9JJ16).
T1 sequence (P35563 whole entry): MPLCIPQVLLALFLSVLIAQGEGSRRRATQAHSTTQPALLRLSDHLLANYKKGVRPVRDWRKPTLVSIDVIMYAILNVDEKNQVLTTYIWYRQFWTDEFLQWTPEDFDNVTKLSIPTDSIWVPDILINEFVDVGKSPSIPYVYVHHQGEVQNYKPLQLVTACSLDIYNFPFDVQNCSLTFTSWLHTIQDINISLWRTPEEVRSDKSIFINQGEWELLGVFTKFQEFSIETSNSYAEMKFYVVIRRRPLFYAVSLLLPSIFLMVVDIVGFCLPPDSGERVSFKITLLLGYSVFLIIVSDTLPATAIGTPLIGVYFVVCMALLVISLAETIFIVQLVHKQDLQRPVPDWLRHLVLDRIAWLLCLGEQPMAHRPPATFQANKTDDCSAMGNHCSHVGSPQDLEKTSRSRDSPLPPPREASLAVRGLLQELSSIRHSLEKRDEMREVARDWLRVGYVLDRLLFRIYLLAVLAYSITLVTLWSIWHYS
T1 sequence (Q9JJ16 whole entry): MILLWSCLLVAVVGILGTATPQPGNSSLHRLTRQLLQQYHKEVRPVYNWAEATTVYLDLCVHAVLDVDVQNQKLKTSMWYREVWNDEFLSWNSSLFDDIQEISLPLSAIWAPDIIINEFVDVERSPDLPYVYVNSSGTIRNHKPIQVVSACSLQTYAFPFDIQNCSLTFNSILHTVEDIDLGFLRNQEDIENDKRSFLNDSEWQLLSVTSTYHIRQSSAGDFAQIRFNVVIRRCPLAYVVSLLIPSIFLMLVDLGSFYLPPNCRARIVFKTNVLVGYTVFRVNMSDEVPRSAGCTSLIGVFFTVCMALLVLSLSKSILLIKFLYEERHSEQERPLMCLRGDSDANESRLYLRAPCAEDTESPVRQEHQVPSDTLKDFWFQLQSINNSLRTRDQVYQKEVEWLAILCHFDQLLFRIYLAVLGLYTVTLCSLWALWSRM
The assay is described as follows: Displacement of [3H]Q-ICS-205-930 from 5-hydroxytryptamine 3 receptor recognition sites in rat brain membranes. Format: cell membranes. The method in brief:
(§1)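 Value reported as mean ± SEM where n ≥ 3 independent determinations; where no SEM is given, mean of two independent determinations, individual values typically within ±10% of the mean.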
As to `Cn1cc(C2=NC[C@]3(CN4CCC3CC4)O2)c2ccccc21`, the IC50 was 2.88 nM.

Consider `Cn1cc(C2=NCC3(CN4CCC3CC4)O2)c2ccccc21` (stereo not given), for which the IC50 is 3.16 nM. Consider `Cn1cc(C2=NC[C@@]3(CN4CCC3CC4)O2)c2ccccc21`, for which the half-inhibitory concentration (IC50) is 2.57 nM. On the same count and under the same terms, the figure for `C#CCn1cc(C2=NCC3(CN4CCC3CC4)O2)c2ccccc21` (stereo not given) is 6.17 nM; for `Cn1cc(C2=NCC3(CN4CCC3CC4)O2)c2cc(N)ccc21` (stereo not given) it is 575 nM. On to `Cc1ccc2c(c1)c(C1=NCC3(CN4CCC3CC4)O1)cn2C` (stereo not given), for which the concentration for half-maximal inhibition (IC50) is 132 nM.

In turn, `Cc1cccc2c(C3=NCC4(CN5CCC4CC5)O3)cn(C)c12` (stereo not given) had an IC50 of 8.91 nM. Regarding `CN1CCC2(CC1)CN=C(c1cn(C)c3ccccc13)O2`, the half-maximal inhibitory concentration (IC50) was 158 nM. With `Cn1cc(C2=NCC3(CC4CCC(C3)N4Cc3ccccc3)O2)c2ccccc21` (stereo not given), the IC50 is 174 nM.

`Cn1cc(C2=NCC3(CN4CCC3CC4)O2)c2cc(F)ccc21` (stereo not given) gave an IC50 of 14.8 nM. Compound `Cn1cc(C2=NCC3(C[N+]4([O-])CCC3CC4)O2)c2ccccc21` (stereo not given) gave an IC50 of 2630 nM.

Regarding `c1ccc2c(C3=NCC4(CN5CCC4CC5)O3)[nH]nc2c1` (stereo not given), the IC50 was 26.3 nM. For the compound `c1ccc2c(C3=NCC4(CN5CCC4CC5)O3)csc2c1` (stereo not given), the IC50 is 26.9 nM.

Consider `Cn1c(I)c(C2=NCC3(CN4CCC3CC4)O2)c2ccccc21` (stereo not given), for which the IC50 was 26.9 nM. `Cn1cc(C2=NCC3(CC4CCC(C3)N4)O2)c2ccccc21` (stereo not given) had an IC50 of 11.2 nM.

The compound `Cn1cc(C2=NC[C@@]3(C[N@@]4CC[C@@H]3C4)O2)c2ccccc21` gave an IC50 of 3.47 nM. As to `C=CCn1cc(C2=NCC3(CN4CCC3CC4)O2)c2ccccc21` (stereo not given), the half-maximal inhibitory concentration (IC50) was 7.94 nM. Compound `CCn1cc(C2=NCC3(CN4CCC3CC4)O2)c2ccccc21` (stereo not given) showed an IC50 of 13.5 nM. Consider `CC(=O)c1c(C2=NCC3(CN4CCC3CC4)O2)c2ccccc2n1C` (stereo not given), for which the IC50 is 6.46 nM. With `Cn1cc(C2=NC[C@]3(C[N@@]4CC[C@@H]3C4)O2)c2ccccc21`, the IC50 is 3.09 nM.

`COc1ccc2c(c1)c(C1=NCC3(CN4CCC3CC4)O1)cn2C` (stereo not given) showed an IC50 of 263 nM.

Regarding `COc1cccc(C2=NCC3(CN4CCC3CC4)O2)c1` (stereo not given), the IC50 is 407 nM. On the same count and under the same terms, then `c1ccc2c(c1)c(C1=NCC3(CN4CCC3CC4)O1)cn2CC1CC1` (stereo not given), with 13.2 nM; and `Cn1cc(C2=NCC3(CCN4CCCC3C4)O2)c2ccccc21` (stereo not given), with 1.12 nM.

For the compound `Cn1cc(C2=NCC3(CN4CCC3CC4)O2)c2cc(O)ccc21` (stereo not given), the IC50 is 195 nM. `Cn1cc(C2=NCC3(CN4CCC3CC4)O2)c2cc([N+](=O)[O-])ccc21` (stereo not given) showed an IC50 of 229 nM. On to `c1ccc2c(C3=NCC4(CN5CCC4CC5)O3)c[nH]c2c1` (stereo not given), for which the IC50 is 4.79 nM. Still for that read-out and setting: the figure for `Cn1cc(C2=NCC3(C[N+]4(C)CCC3CC4)O2)c2ccccc21` (single isomer, unassigned; 22n) is 42.7 nM; for `Cn1cc(C2=NCC3(C[N+]4(C)CCC3CC4)O2)c2ccccc21` (single isomer, unassigned; 22o) it is 10.2 nM. Same read-out and setting: the figure for `CN1C2CCC1CC1(CN=C(c3cn(C)c4ccccc34)O1)C2` (stereo in doubt; 22b) is 4.57 nM; for `Cn1cc(C2=NCC3(CC4CCC(C3)[N+]4(C)C)O2)c2ccccc21` (stereo in doubt; 22c) it is 5.01 nM; for `CN1C2CCC1CC1(CN=C(c3cn(C)c4ccccc34)O1)C2` (stereo in doubt; 22d) it is 6.31 nM. Compound `Cn1cc(C2=NCC3(CC4CCC(C3)[N+]4(C)C)O2)c2ccccc21` (stereo in doubt; 22e) had an IC50 of 3.31 nM.

The next assay concerns the target T1, Serotonin 3 (5-HT3) receptor. The assay is described as follows: Compound was evaluated for the displacement of [3H]Q-ICS-205-930 from 5-HT3 recognition sites in rat brain membranes. The class given is cell membranes. The gist of the method: as §1
`Cn1c([Si](C)(C)C)c(C2=NCC3(CN4CCC3CC4)O2)c2ccccc21` (stereo not given) gave an IC50 of 155 nM. The compound `CN1[C@@H]2CC[C@H]1C[C@@H](OC(=O)c1c[nH]c3ccccc13)C2` [TROPISETRON] had an IC50 of 1.26 nM.

Values taken from ChEMBL document CHEMBL1126265, “Novel 5-HT3 antagonists: indol-3-ylspiro(azabicycloalkane-3,5'(4'H)-oxazoles)” (J Med Chem, 1992).
